Results published in ChEMBL document CHEMBL1144485, “The synthesis and the in vitro cytotoxicity studies of bisnaphthalimidopropyl polyamine derivatives against colon cancer cells and parasite Leishmania infantum” (Bioorg Med Chem, 2007).

How the values were obtained:
Caco-2 [1] = experiment: Cytotoxicity activity against Caco-2 cells after 48 by MTT assay; type: cell-based; conditions: Homo sapiens
Summary of the method: (§1)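 Caco-2 cells in Earle's MEM with 10% FCS, glutamine, non-essential amino acids, penicillin/streptomycin; seeded at 2 × 10^4 cells cm−2, 24 h before drug. Compounds (stock in 20% DMSO, diluted in medium) at 0.01–40 µM for 24 or 48 h, 37 °C. MTT 1 mg/ml in serum-free medium 4 h, DMSO solubilisation, A560. IC50 = 50% absorbance reduction vs control from fitted log line; six replicates, mean ± SD.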

Caco-2 [2] = experiment: Cytotoxicity activity against Caco-2 cells after 24 by MTT assay; type: cell-based; conditions: Homo sapiens; summary of the method: as §1
Leishmania infantum = experiment: Cytotoxicity activity against Leishmania infantum after 72 hrs by MTT assay; type: functional, organism-based
Summary of the method: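 L. infantum promastigotes (clone MHOM/MA671TMA-P263), log phase (2-day culture), grown at 27 °C in RPMI with 10% heat-inactivated FBS, 2 mM glutamine, 20 mM Hepes, penicillin/streptomycin. 10^6/ml exposed to serial drug concentrations (0.30–100 µM) for 3 days, 27 °C. MTT 0.25 mg/ml final, 4 h, 27 °C; SDS/DMF pH 4.8 lysis 1 h at 37 °C, A550. Growth IC50 by linear regression; at least five assays, ± SD.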

SMILES	IC50 (Caco-2 [1]) [nM]	IC50 (Caco-2 [2]) [nM]	IC50 (Leishmania infantum) [nM]
O=C1c2cccc3cccc(c23)C(=O)N1CCCNCCCCCCCCCCNCCCN1C(=O)c2cccc3cccc(c23)C1=O [BNIPDADEC]	360	770	–
O=C1c2cccc3cccc(c23)C(=O)N1CCCNCCCCNCCCNCCCN1C(=O)c2cccc3cccc(c23)C1=O [BNIPSPD]	150	470	470
O=C1c2cccc3cccc(c23)C(=O)N1CCCNCCCCCCCCCNCCCN1C(=O)c2cccc3cccc(c23)C1=O [BNIPDANON]	670	3600	780
O=C1c2cccc3cccc(c23)C(=O)N1CCCNCCCNCCCNCCCN1C(=O)c2cccc3cccc(c23)C1=O [BNIPDPTA]	1540	5140	1540
O=C1c2cccc3cccc(c23)C(=O)N1CCCNCCCCCCCCNCCCN1C(=O)c2cccc3cccc(c23)C1=O [BNIPDAOCT]	3200	6200	780
O=C1c2cccc3cccc(c23)C(=O)N1CCCNCCNCCNCCCN1C(=O)c2cccc3cccc(c23)C1=O [BNIPDETA]	22300	21700	740
